ChEMBL document CHEMBL5357041, “Discovery of novel β-elemene hybrids with hydrogen sulfide-releasing moiety possessing cardiovascular protective activity for the treatment of atherosclerosis” (RSC Med Chem, 2024)
≈ marks a conversion by molar mass, not a printed value. Calls of active or inactive are those of the source. The calls are words filed in the database; no cut-off is given here.

What was measured:
[1] = test system: Thoracic aorta; assay: Vasodilation activity against KCl-induced Sprague-Dawley rat thoracic aorta vessels contraction at 1 uM; type: functional
Procedure, shortened: (§1)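 Aortic rings of about 2 mm from anesthetized SD rats mounted in Krebs solution at 37 °C under oxygen, preload 9.8 mN, equilibrated about 1 h. Rings contracted with 25 mM K⁺, then compound added cumulatively. Relaxation (%) = (maximum KCl tension − tension after compound)/(maximum KCl tension − preload). ADT-OH served as control; mean ± SD, n = 4.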

[2] = test system: Thoracic aorta; assay: Vasodilation activity against KCl-induced Sprague-Dawley rat thoracic aorta vessels contraction at 5 uM; type: functional; procedure, shortened: as §1
[3] = Cytotoxicity against mouse BMDM cells assessed as cell viability at 100 uM incubated for 24 hrs by MTT assay; type: toxicity, cell-based; conditions: BMDM cells (bone marrow-derived macrophages), read-out: Activity
Procedure, shortened: (§2)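 Primary bone marrow macrophages taken from 6-week-old male C57 mice and cultured 6–7 days before use. Compounds dosed for 24 h, then MTT added for 4 h and formazan dissolved in DMSO; absorbance read at 570 nm. Triplicate wells; medium-only and untreated-cell controls; mean ± SD, n = 4.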

[4] = test system: Thoracic aorta; assay: Vasodilation activity against KCl-induced Sprague-Dawley rat thoracic aorta vessels contraction at 20 uM; type: functional; procedure, shortened: as §1
[5] = test system: Thoracic aorta; assay: Vasodilation activity against KCl-induced Sprague-Dawley rat thoracic aorta vessels contraction at 10 uM; type: functional; procedure, shortened: as §1
[6] = Cytotoxicity against mouse BMDM cells assessed as cell viability at 50 uM incubated for 24 hrs by MTT assay; type: toxicity, cell-based; conditions: BMDM cells (bone marrow-derived macrophages), read-out: Activity; procedure, shortened: as §2
[7] = test system: Thoracic aorta; assay: Vasodilation activity against KCl-induced Sprague-Dawley rat thoracic aorta vessels contraction at 40 uM; type: functional; procedure, shortened: as §1
[8] = test system: HUVEC; assay: Inhibition of H2O2-induced oxidative damage in HUVECs preincubated for 24 hrs followed by H2O2 addition and measured after 2 hrs by MTT method; type: functional, cell-based; conditions: Homo sapiens, time 26.0 hrs
Procedure, shortened: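 HUVECs were seeded and grown 24 h at 37 °C, 5% CO₂, then given compound (0.5, 5 or 20 μM) for 24 h. Control and model wells received serum-free medium instead. Model and treated wells were then exposed to 1 mM H₂O₂ for 2 h, followed by MTT for 4 h, DMSO, and absorbance at 570 nm. Trolox was the positive control; mean ± SD, n = 5.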

[9] = test system: HUVEC; assay: Cytotoxicity against HUVECs at 0.5 to 200 uM incubated for 24 hrs by MTT assay; type: toxicity, cell-based; conditions: human, dose 0.5-200 µM
Procedure, shortened: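 HUVECs bought from ATCC; compounds given for 24 h, then MTT (5 mg/mL, 20 μL/well) added for 4 h. Formazan dissolved in DMSO and absorbance read at 570 nm. Medium-only and untreated-cell wells served as controls.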

[10] = test system: RAW264.7; assay: Lipid lowering activity in ox-LDL stimulated mouse RAW264.7 cells at 50 uM by oil red O staining based microscopic analysis; type: functional, cell-based
Procedure, shortened: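 RAW 264.7 cells allowed to adhere 2 h, then exposed to ox-LDL (50 μg/mL) plus compound (50 μM) for 24 h. Cells fixed in 4% paraformaldehyde, stained with oil red O, rinsed in 60% isopropanol and counterstained with hematoxylin. Oil red O-positive area percentage quantified microscopically; ANOVA used.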

[11] = Water solubility of the compound after 20 mins by HPLC analysis; type: physicochemical
Procedure, shortened: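 Compound suspended in 1 mL water at room temperature, sonicated 20 min and passed through a 0.22 μm filter. Filtrate analyzed by HPLC (MeCN/water 95:5, 1.0 mL/min, UV 254 nm) and quantified against a standard curve of 0.5–500 μg/mL in MeOH.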

[12] = test system: Thoracic aorta; assay: Vasodilation activity against KCl-induced Sprague-Dawley rat thoracic aorta vessels contraction in presence of glyburide; type: functional, tissue-based
[13] = Induction of H2S release in phosphate buffer at 100 uM measured upto 150 mins under L-cysteine stimulated condition by microplate reader analysis; conditions: 2.5 h
Procedure, shortened: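 Compound (100 μM) incubated with 1 mM L-cysteine in phosphate buffer at 37 °C, sampled at 0–150 min. Each sample quenched with zinc acetate and trichloroacetic acid, then N,N-dimethyl-p-phenylenediamine and FeCl₃ in HCl added. Absorbance read at 670 nm after 10 min; H₂S quantified against a NaHS standard curve (5–150 μM).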

Compound	Activity [1]	Activity [2]	viability at 24 h, 100 µM [3]	Activity [4]	Activity [5]	viability at 24 h, 50 µM [6]	Activity [7]	inhibition [8]	Activity [9]	Activity [10]	solubility at 20 min [11]	Activity [12]	Activity [13]
C=C[C@]1(C)CC[C@@H](C(=C)COC(=O)CCCCCCC(=O)Oc2ccc(-c3cc(=S)ss3)cc2)C[C@H]1C(=C)C	12.81%	5.04%	202%	7.96%	0.55%	189%	14.68%						
C=C[C@]1(C)CC[C@@H](C(=C)C)C[C@H]1C(=C)COC(=O)C(NC(=O)CCCCC1CCSS1)C(C)CC (some centres not stated)	1.1%	2.78%	882%	5.16%	-3.6%	672%	14.67%						
C=C[C@]1(C)CC[C@@H](C(=C)C)C[C@H]1C(=C)COC(=O)CCCCC1CCSS1 (some centres not stated)	-19.8%	-2.4%	336%	24.52%	20.75%	157%	17.27%						
C=C[C@]1(C)CC[C@@H](C(=C)C)C[C@H]1C(=C)COC(=O)C(NC(=O)CCC(=O)OCCOc1ccc(-c2cc(=S)ss2)cc1)C(C)CC (some centres not stated)	0.64%	2.75%	272%	7.93%	6.75%	269%	13%						
C=C[C@]1(C)CC[C@@H](C(=C)CO)C[C@H]1C(=C)C	0.09%	4.63%	281%	27.81%	5.63%	275%	53.06%	Active	Non-Toxic				
C=C[C@]1(C)CC[C@@H](C(=C)COC(=O)c2c(F)cccc2C(=O)OCCOc2ccc(-c3cc(=S)ss3)cc2)C[C@H]1C(=C)C	18.12%	25.08%	347%	51.85%	38.87%	193%	61.41%	Active	Non-Toxic	Active	40 µg/mL (≈ 62.6 µM)	Active	100 µM
C=C[C@]1(C)CC[C@@H](C(=C)C)C[C@H]1C(=C)COC(=O)CCC(=O)OCCOc1ccc(-c2cc(=S)ss2)cc1	7.47%	-8.64%	262%	13.2%	14.98%	244%	7.43%						
O=C(O)CCCCC1CCSS1 (stereo not drawn) [LIPOIC ACID, ALPHA]													20 µM
C=C[C@]1(C)CC[C@@H](C(=C)COC(=O)CCCCCC(=O)Oc2ccc(-c3cc(=S)ss3)cc2)C[C@H]1C(=C)C	-1.15%	6.64%	459%	16.08%	6.99%	232%	21.17%						
Oc1ccc(-c2cc(=S)ss2)cc1	3.08%	5.39%		61.69%	42.24%		75.01%	Active	Non-Toxic			inactive	
C=C[C@]1(C)CC[C@@H](C(=C)COC(=O)CCC(=O)OCCOc2ccc(-c3nc(=O)ss3)cc2)C[C@H]1C(=C)C	-0.71%	10.11%	254%	26.82%	17.84%	266%	34.29%			Active			
C=C[C@]1(C)CC[C@@H](C(=C)COCCCCCCCCOc2ccc(C(N)=S)cc2)C[C@H]1C(=C)C	-4.54%	1.71%	27.1%	12.44%	8.86%	74.5%	19.64%			Active			
C=C[C@]1(C)CC[C@@H](C(=C)COC(=O)/C=C\C(=O)OCCOc2ccc(-c3cc(=S)ss3)cc2)C[C@H]1C(=C)C	-4.07%	1.54%	89.7%	12.57%	7.28%	99%	10.78%						
NC(=S)c1ccc(O)cc1													50 µM
C=C[C@]1(C)CC[C@@H](C(=C)COC(=O)CCC(=O)OCCOc2ccc(-c3cc(=S)ss3)cc2)C[C@H]1C(=C)C	1.27%	6.87%	349%	12.67%	11.63%	264%	12.14%						100 µM
C=C[C@]1(C)CC[C@@H](C(=C)COC(=O)CCCCCC(=O)Oc2ccc(-c3nc(=O)ss3)cc2)C[C@H]1C(=C)C	-0.4%	4.76%	391%	7.08%	2.38%	323%	8.22%			Active			
C=C[C@]1(C)CC[C@@H](C(=C)COCCCCOc2ccc(C(N)=S)cc2)C[C@H]1C(=C)C	4.61%	4.13%	14.9%	15.38%	17.37%	163%	30.23%						
C=C[C@]1(C)CC[C@@H](C(=C)COC(=O)CCCCCC(=O)Oc2ccc(C(N)=S)cc2)C[C@H]1C(=C)C	1.2%	4.53%	219%	4.19%	2.67%	177%	6.38%						
C=C[C@]1(C)CC[C@@H](C(=C)COC(=O)CCCCC2CCSS2)C[C@H]1C(=C)C (some centres not stated)	-3.41%	-5.69%	378%	8.99%	6.38%	296%	11.51%						
C=C[C@]1(C)CC[C@@H](C(=C)COC(=O)C(NC(=O)CCCCC2CCSS2)C(C)CC)C[C@H]1C(=C)C (some centres not stated)	-5.9%	-8.16%	268%	1.21%	2.19%	208%	14.47%						
C=C[C@]1(C)CC[C@@H](C(=C)COC(=O)C(NC(=O)CCC(=O)OCCOc2ccc(-c3cc(=S)ss3)cc2)C(C)CC)C[C@H]1C(=C)C (some centres not stated)	1.7%	3.38%	584%	4.83%	-6.76%	295%	14.29%						100 µM
C=C[C@]1(C)CC[C@@H](C(=C)COC(=O)c2ccccc2C(=O)OCCOc2ccc(-c3cc(=S)ss3)cc2)C[C@H]1C(=C)C	-2.99%	10.01%	454%	17.46%	17%	349%	28.25%	Active	Non-Toxic	Active			100 µM
C=C[C@]1(C)CC[C@@H](C(=C)COCCCCCCOc2ccc(C(N)=S)cc2)C[C@H]1C(=C)C	6.68%	4.72%	17.1%	10.31%	0.07%	279%	12.18%						
